Activity calls are given as the source filed them.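 The calls were made as follows, unless noted: active = fluorescence slope higher than the sample average by over 3 SD (cut at about -0.22 in these data, passing the limit was not always enough); inactive = the rest.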
Legend:
[1] = inhibitors of TNFa-induced NFkB p65 translocation, primary screen, imaging, HUVEC, MLSMR starter and 10KST1 sets (AID 438;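 active = inhibition above 20% together with a positive visual image hit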;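 also: compound added about 3h40 before a 20 min TNFalpha stimulation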;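 as to inhibition: signal is the nuclear over cytoplasmic p65 intensity ratio per well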); details: HUVEC TNFa-induced p65 nuclear translocation; cell count: measured here: nuclei count (cytotoxicity indicator), at 2.08 µM; inhibition: at 2 µM, stronger effect = higher value, 0% TNFa-plus-vehicle, 100% no-TNFa wells
[2] = reduction of polyQ htt aggregates in cells – imaging, exon1htt(103Q)mCFP cells, high-content imaging, primary screen (AID 483;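 active = visual image review flags a hit and inhibition of aggregation exceeds 20%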;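 also: compound exposure lasted 3 days before fixation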;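 as to nuclei count: percent of the per-plate median nuclei count of sample wells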); details: exon1htt(103Q)mCFP cell line, aggregate imaging, at 2 µM; inhibition of aggregation: stronger effect = higher value; nuclei count: measured here: cell count, toxicity
[3] = endothelial E-selectin expression blockers – imaging, HUVEC, immunofluorescence, MLSMR starter and 10KST1 sets, primary screen (AID 487;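 active = visually confirmed hit in the image check and inhibition above 20%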;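 as to inhibition: signal is fraction of cell area covered by stained E-selectin grains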;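 as to nuclei count: 100% = median nuclei count of all wells on the same plate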); details: HUVEC TNFalpha-induced E-selectin immunofluorescence imaging, at 2 µM; inhibition: stronger effect = higher value; nuclei count: measured here: cell number, toxicity
[4] = target: Voltage-gated potassium channel subunit beta-2 (Rattus norvegicus) (UniProt P62483); assay: inhibitors of rat Kvbeta2 reductase activity – biochemical, NADPH fluorescence, primary screen (AID 622); details: recombinant KvBeta, 4-cyanobenzaldehyde reduction, at 10 µM, stronger effect = higher value;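 also: slope of raw intensity against log time taken from 70 to 1610 s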
[5] = target: Voltage-gated potassium channel subunit beta-2 (Rattus norvegicus) (UniProt P62483); assay: enhancers of rat Kvbeta2 NADPH turnover – biochemical, NADPH fluorescence, primary screen (AID 623;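 active = NADPH fluorescence slope more negative than the mean of all samples by about 3 SD, 99.7% confidence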;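 also: fluorescence intensity change per second fitted from 20 to 320 s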); details: Recombinant KvBeta, NADPH fluorescence decrease slope, 10 min; at 10 µM; stronger effect = lower value
[6] = target: Muscarinic acetylcholine receptor M4 (Homo sapiens) (UniProt P08173); assay: M4-linked GIRK flux change, two-sided – cell-based, HEK293 M4/GIRK, thallium flux, BTC-AM, M4 allosteric agonist project, primary screen (AID 625;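 active = fluorescence slope after compound addition differing from the mean of all tested samples at 99.7% confidence, mostly higher but some lower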;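 also: thallium influx through GIRK channels coupled to M4 in HEK293 cells with BTC-AM dye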); details: at 10 µM, actives lie on both sides
How it was run: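 Material – HEK293 cells with M4 receptor and GIRK channels · Buffer or medium – pH 7.3 thallium assay buffer · Doses – one dose, 10 µM final · Timing – cells overnight at 37 °C, BTC-AM loading 1 h, reads 2 min total · Measured by – kinetic fluorescence with BTC-AM dye · Controls – carbachol and DMSO controls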

[7] = blockers of RIG-like receptor reporter activation – cell-based, Sendai virus stimulus, luciferase, 10K MLSCN set, TLR/RLR signaling modifier project, primary screen (AID 602276;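 active = inhibition at or above 50% at 10 µM; inactive = inhibition below 50%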;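 also: firefly luciferase from ISG56 promoter only with Renilla not read in this screen; 0% = Sendai virus plus DMSO and 100% = medium plus DMSO without virus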); details: HEK293 RL24 IRF3 luciferase reporter, at 10 µM, stronger effect = higher value
[8] = TLR3 IRF3 reporter activation blockers – cell-based, poly I:C stimulus, luciferase, 10K MLSCN set, primary screen (AID 602277;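 active = inhibition of the reporter signal at or above 50%; inactive = inhibition below 50%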); details: HEK293-TLR3 RL24 IRF3 luciferase reporter, at 10 µM, stronger effect = higher value

Chain of Muscarinic acetylcholine receptor M4 (Homo sapiens) (P08173 whole entry, looked up): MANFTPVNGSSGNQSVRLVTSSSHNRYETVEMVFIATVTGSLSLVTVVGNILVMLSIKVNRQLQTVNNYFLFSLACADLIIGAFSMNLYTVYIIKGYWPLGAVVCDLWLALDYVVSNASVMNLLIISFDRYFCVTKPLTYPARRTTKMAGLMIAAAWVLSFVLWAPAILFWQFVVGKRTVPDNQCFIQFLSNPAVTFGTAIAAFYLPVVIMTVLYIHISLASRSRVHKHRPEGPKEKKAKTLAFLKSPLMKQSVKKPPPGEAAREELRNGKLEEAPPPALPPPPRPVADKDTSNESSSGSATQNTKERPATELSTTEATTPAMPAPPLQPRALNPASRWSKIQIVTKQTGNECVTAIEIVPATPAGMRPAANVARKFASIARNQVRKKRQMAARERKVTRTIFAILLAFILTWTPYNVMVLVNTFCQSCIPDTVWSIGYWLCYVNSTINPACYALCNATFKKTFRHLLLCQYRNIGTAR
Chain of Voltage-gated potassium channel subunit beta-2 (Rattus norvegicus) (P62483 whole entry, looked up): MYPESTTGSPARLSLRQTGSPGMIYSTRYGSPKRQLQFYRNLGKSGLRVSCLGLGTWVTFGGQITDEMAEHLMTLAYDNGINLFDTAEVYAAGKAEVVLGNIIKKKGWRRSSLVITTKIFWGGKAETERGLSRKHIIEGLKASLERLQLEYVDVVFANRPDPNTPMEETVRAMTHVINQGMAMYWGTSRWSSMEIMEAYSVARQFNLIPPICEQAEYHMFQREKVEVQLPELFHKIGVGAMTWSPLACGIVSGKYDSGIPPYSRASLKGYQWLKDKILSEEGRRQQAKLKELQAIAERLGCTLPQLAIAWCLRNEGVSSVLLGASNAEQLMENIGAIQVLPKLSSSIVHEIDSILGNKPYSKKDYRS

| SMILES | cell count [1] | inhibition [1] | inhibition of aggregation [2] | nuclei count [2] | inhibition [3] | nuclei count [3] | fluorescence slope [4] | NADPH fluorescence slope [5] | fluorescence slope [6] | inhibition [7] | inhibition [8] |
| --- | --- | --- | --- | --- | --- | --- | --- | --- | --- | --- | --- |
| Cn1c(=O)c(-c2ccccc2)nn2c3ccccc3nc12 | 704 | -35.3% (inactive) | 22.1% (inactive) | 96.1% | -79.5% (inactive) | 113% | -0.19 (inactive) | 4.4e-07 (inactive) | 0.00522 (inactive) | 13.7% (inactive) | 17.5% (inactive) |
| O=C(NCc1ccc(Cl)cc1)c1ccc(COCC(F)(F)F)o1 | 702 | -3.9% (inactive) | -3.7% (inactive) | 91.3% | -28.9% (inactive) | 101% | -0.421 (inactive) | -0.00041 (inactive) | 0.00521 (inactive) | -1.43% (inactive) | -15.5% (inactive) |
| CCCCc1cc(=O)oc2cc(C)cc(OC(C)C(=O)O)c12 (stereo not drawn) | 452 | -2.1% (inactive) | -5.4% (inactive) | 110% | -39.6% (inactive) | 134% | -0.0718 (inactive) | -1e-05 (inactive) | 0.00603 (inactive) | 5.95% (inactive) | 21.5% (inactive) |
| COc1ccc(C2C(=O)N(C3CCCCC3)CC(=O)N2Cc2ccco2)cc1 (stereo not drawn) | 632 | -15% (inactive) | -40.5% (inactive) | 124% | -26.6% (inactive) | 101% | -0.526 (inactive) | 1.7e-05 (inactive) | 0.00562 (inactive) | 16.7% (inactive) | 22.1% (inactive) |
| CCc1cc2c(NCCC(=O)O)ncnc2s1 | 507 | 15.8% (inactive) | 4.4% (inactive) | 103% | 13.4% (inactive) | 110% | -0.562 (inactive) | 1.3e-05 (inactive) | 0.00669 (inactive) | 12.3% (inactive) | 17.4% (inactive) |
| CCSc1nnc(NC(=O)c2ccc(C)o2)s1 | 603 | -10.7% (inactive) | 21.1% (inactive) | 96.3% | 11.4% (inactive) | 96.3% | -0.531 (inactive) | -4e-05 (inactive) | 0.00557 (inactive) | -41.5% (inactive) | -89% (inactive) |
| COc1ccc(C2=NOC(C(=O)NCCCN3CCOCC3)C2)cc1 (stereo not drawn) | 315 | 3.5% (inactive) | 11.3% (inactive) | 86% | 11.5% (inactive) | 84.7% | -0.554 (inactive) | -0.000122 (inactive) | 0.00417 (inactive) | 11.7% (inactive) | 23.1% (inactive) |
| COc1ccc(C(F)(F)F)cc1NC(=O)c1nc2nc(C)cc(C(F)F)n2n1 | 800 | 16.4% (inactive) | 14.9% (inactive) | 94.5% | -22.3% (inactive) | 103% | -0.498 (inactive) | -2e-05 (inactive) | 0.00547 (inactive) | 5.86% (inactive) | 10.9% (inactive) |

— PubChem BioAssay
